This assay has as its target T1, NAD-dependent protein deacetylase sirtuin-1 (Homo sapiens) (UniProt Q96EB6).
T1 sequence (whole entry): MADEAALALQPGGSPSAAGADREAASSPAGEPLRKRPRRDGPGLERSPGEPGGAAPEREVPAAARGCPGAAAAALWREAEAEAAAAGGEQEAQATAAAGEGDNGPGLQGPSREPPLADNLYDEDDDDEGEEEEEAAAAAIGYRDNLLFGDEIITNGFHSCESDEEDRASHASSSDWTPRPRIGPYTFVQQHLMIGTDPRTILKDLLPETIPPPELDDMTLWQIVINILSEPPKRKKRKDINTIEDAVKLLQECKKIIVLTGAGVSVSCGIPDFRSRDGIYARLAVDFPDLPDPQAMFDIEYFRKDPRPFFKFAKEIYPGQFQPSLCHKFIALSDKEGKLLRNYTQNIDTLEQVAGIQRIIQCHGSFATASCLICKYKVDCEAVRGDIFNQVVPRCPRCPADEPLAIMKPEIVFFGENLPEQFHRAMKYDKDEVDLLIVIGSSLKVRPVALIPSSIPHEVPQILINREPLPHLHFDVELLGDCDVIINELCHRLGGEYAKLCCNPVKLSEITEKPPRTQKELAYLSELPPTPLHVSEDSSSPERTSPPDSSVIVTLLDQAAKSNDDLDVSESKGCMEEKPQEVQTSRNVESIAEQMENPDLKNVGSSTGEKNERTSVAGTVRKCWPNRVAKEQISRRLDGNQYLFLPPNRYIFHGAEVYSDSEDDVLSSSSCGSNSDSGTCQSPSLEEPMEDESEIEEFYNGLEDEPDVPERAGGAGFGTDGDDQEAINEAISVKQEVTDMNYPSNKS
The assay can be described thus: Inhibition of SIRT1-mediated endogenous p53 deacetylase activity in human Namalwa cells assessed as concentration required to […] to twice the basal level after 3 hrs by ELISA. It counts as cell-based. The method in brief: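 Namalwa cells, 50,000/well, were exposed 3 h at 37 °C, 5% CO2, to 0.005–50 µM final (0.95% DMSO). Lysates were ELISA-captured on anti-p53 (DO-1), probed overnight with anti-acetyl-Lys382-p53, then HRP conjugate and Amplex Red (15 min; ex 550/em 610 nm). IC2xB is the concentration doubling basal (lowest) fluorescence. Means of three experiments.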
For orientation: In an ELISA, binding on a coated surface is turned into a signal by an enzyme label.

In ChEMBL document CHEMBL3425433, “Discovery of bicyclic pyrazoles as class III histone deacetylase SIRT1 and SIRT2 inhibitors” (Bioorg Med Chem Lett, 2015) one finds INH data, which are given here for one compound.

Regarding `NC(=O)C1CCCc2c1[nH]c1ccc(Cl)cc21` (racemic), the INH came to 0.6 µM.
